M5 PAM = human M5 muscarinic receptor positive allosteric modulators, primary screen, CHO-K1 cells, Fluo-8 calcium fluorescence | Muscarinic acetylcholine receptor M5 (Homo sapiens), P08912 | CHO-K1 hM5, ACh EC20 PAM; 0% = ACh EC20, 100% = ACh EC100 | 360,000 compounds, 0.3% hits | activation, % at 3 µM | AID 624038, 2012;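 active = activation above the run cutoff, the mean activation of all test compounds plus 3 SD, cut at about 18% in these data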
Target sequence (P08912 whole entry, looked up): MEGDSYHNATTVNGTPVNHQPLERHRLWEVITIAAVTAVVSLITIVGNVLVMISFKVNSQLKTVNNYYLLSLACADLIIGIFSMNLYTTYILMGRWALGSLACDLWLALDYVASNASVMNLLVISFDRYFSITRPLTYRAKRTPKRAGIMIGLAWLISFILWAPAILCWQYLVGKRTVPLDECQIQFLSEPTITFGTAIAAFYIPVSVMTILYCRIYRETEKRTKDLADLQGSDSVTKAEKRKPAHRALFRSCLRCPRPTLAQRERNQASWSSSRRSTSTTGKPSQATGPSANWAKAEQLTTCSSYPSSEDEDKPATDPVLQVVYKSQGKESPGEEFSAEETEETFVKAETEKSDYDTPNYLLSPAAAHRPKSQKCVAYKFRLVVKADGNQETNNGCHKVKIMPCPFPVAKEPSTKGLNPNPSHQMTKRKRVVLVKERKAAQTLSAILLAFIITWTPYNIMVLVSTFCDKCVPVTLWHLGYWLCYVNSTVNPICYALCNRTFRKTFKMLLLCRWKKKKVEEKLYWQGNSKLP
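System – CHO-K1 hM5 cells · Compound – 3 µM, single dose · Incubation – compound preincubation 140 s before EC20 acetylcholine addition · Technique – Fluo-8 calcium fluorescence · Measure – Max/basal fluorescence ratio as % of EC20–EC100 ACh window · Benchmarks – low control EC20 acetylcholine (0%), high control EC100 acetylcholine (100%) · Replication – singlicate, one well per test compound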
CHRM5 agonist = human M5 muscarinic receptor agonists, primary screen, CHO-K1 cells, Fluo-8 calcium fluorescence. 360,000 compounds, 0.19% hits. CHO-K1 hM5 cells; 0% DMSO wells, 100% maximal acetylcholine response. activation, % at 3 µM. Muscarinic acetylcholine receptor M5 (Homo sapiens), P08912;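 active = activation above the run's mean over test compounds plus 3 SD, cut at about 23% in these data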;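 note: signal is peak over basal fluorescence ratio across the kinetic read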
M4 antag = human M4 muscarinic receptor antagonists, primary screen, CHO cells, Fluo-8 calcium fluorescence | Muscarinic acetylcholine receptor M4 (Homo sapiens), P08173 | CHO-hM4 cells, ACh EC80 | inhibition, % at 3 µM | 360,000 compounds, 0.73% hits | AID 624125, 2012;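 active = inhibition above its plate's cutoff, the mean inhibition of sample wells plus 3 SD, cut at about 27% in these data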
M4 ag = human M4 muscarinic receptor agonists, primary screen, CHO-K1 cells, Fluo-8 calcium fluorescence. Muscarinic acetylcholine receptor M4 (Homo sapiens), P08173. CHO-K1 hM4/Gqi5; vehicle 0%, full acetylcholine response 100%. activation, % at 3 µM. 360,000 compounds, 0.14% hits. AID 624127, 2012;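 active = activation above the run mean over all test wells plus 3 SD, cut at about 32% in these data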;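 note: peak over basal fluorescence ratio per well then scaled between controls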
CHRM5 antagonist = human M5 muscarinic receptor antagonists, primary screen, CHO cells, Fluo-8 calcium fluorescence; Muscarinic acetylcholine receptor M5 (Homo sapiens), P08912; CHO-hM5 cells, ACh EC80; inhibition, % at 3 µM; 360,000 compounds, 0.59% hits; AID 624040, 2012;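 active = inhibition above a per-plate cutoff, the mean of that plate's test compounds plus 3 SD, cut at about 27% in these data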
CHRM4 PAM = human M4 muscarinic receptor positive allosteric modulators, primary screen, CHO-K1 cells, Fluo-8 calcium fluorescence; CHO-K1 hM4/Gqi5, ACh EC20; 0% = ACh EC20, 100% = maximal ACh; activation, % at 3 µM; 360,000 compounds, 0.4% hits; AID 624126, 2012;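 active = activation above its plate's cutoff, the mean activation of sample wells plus 3 SD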
Of the large screens only hits and unclear results are named; the others gave an inactive call. Compounds with a hit are over-represented: about 1.9% of the library has one in this group of screens.

CCCCCCCCCCCCCCCC[N+](C)(C)CC	M4 antag 52, CHRM5 antagonist 77
O=C(CCc1ccccc1)NC(=S)Nc1ccccc1[N+](=O)[O-]	none
Cc1c(O)cc2c(c1O)C(=O)CC(c1ccccc1)O2 (stereo unspecified)	CHRM5 agonist 47, M4 antag 94, M4 ag 60, CHRM5 antagonist 84
CC(=O)c1ccc(NC(=O)CSc2nnc(NC(=O)c3ccco3)s2)cc1	CHRM4 PAM 21
O=C(Cn1nnc(-c2ccc([N+](=O)[O-])cc2)n1)NNC(=O)c1ccccc1	CHRM5 antagonist 31.1
CCc1ccc(N2CC(C(=O)N3CCN(c4ccccn4)CC3)CC2=O)cc1 (stereo unspecified)	CHRM4 PAM 26
CC(C)CC1C(=O)N(Cc2cn(CCC3OCCO3)nn2)CCS(=O)(=O)N1Cc1ccc(-c2cccc(N(C)C)c2)cc1 (stereo unspecified)	none
COCCN(C(=O)Cc1coc2cc(C)c(C)cc12)c1c(N)n(Cc2ccccc2)c(=O)[nH]c1=O	CHRM5 antagonist 100
O=C1NCCc2c1[nH]c1c(Cl)ccc(Cl)c21	M5 PAM 21
CN1/C(=C/C(=O)CSc2ccccc2C(=O)O)C(C)(C)c2ccccc21	none
CC(CC(=O)OCC(=O)NCc1ccc(Cl)cc1)c1ccccc1 (stereo unspecified)	none
CCN(C(=O)COC(=O)c1nc(Cl)ccc1Cl)c1c(N)n(Cc2ccccc2)c(=O)[nH]c1=O	none
Clc1cccc(Cl)c1/C=N/Nc1c(Cl)cncc1Cl	M5 PAM 27.9
COC(=O)c1c(-c2ccc(OC)c(OC)c2)csc1N	M5 PAM 43.7
Cc1ccc(CNC(=O)[C@H]2O[C@@H](n3ccc(N)nc3=O)[C@H](O)[C@@H]2O)o1	CHRM4 PAM 20
CC1(C(=O)Nc2cccnc2)Cc2c(-c3ccc4c(c3)OCO4)ccnc2O1 (stereo unspecified)	none
CN(C)CCCN1c2ccccc2Sc2ccc(Cl)cc21	M4 antag 73, CHRM5 antagonist 98
CCCNC(=O)C1(C)CCN(C(=O)c2cccc(C#N)c2)C1 (stereo unspecified)	none
COc1ccc(NC(=O)COC(=O)c2cc(Cl)ccc2O)cc1S(=O)(=O)N1CCCCC1	none
Cc1ccc(NC(=S)NCC2CCCO2)cc1 (stereo unspecified)	CHRM4 PAM 26
O=C(COc1ccccc1)N[C@@H]1c2ccccc2CC[C@@H]1O	none
Cc1csc(C(=O)O)c1-c1c(C)csc1C(=O)O	CHRM4 PAM 23
C=CCSc1nnc2nc3c(nn12)c1cc(C)ccc1n3CC=C	M5 PAM 40.5
O=C(C=Cc1ccc2c(c1)OCO2)c1ccccc1	none
CC1CCN(C(=O)CSc2ccc(-c3cccnc3)nn2)CC1	none
COc1cccc(CNC(=O)c2ccc(NC(=O)CC3SC(N4CCCC4)=NC3=O)cc2)c1 (stereo unspecified)	none
O=C(Nc1ccc(N2CCN(c3ncccc3C(F)(F)F)CC2)nc1)c1cccs1	M4 antag 27
COC(=O)C[C@@H]1CC[C@H](NC(=O)c2ccc3c(c2)OCO3)[C@@H](CO)O1	none
Cc1ccc(/C=N/NC(=O)Cc2ccc(Cl)cc2)c(O)c1	none
CC(C)N1CCN(Cc2cc(F)ccc2-n2cccn2)CC1CCO (stereo unspecified)	none
CC1CCCC(NC(=O)C2CCN(S(=O)(=O)c3cccc4nonc34)CC2)C1C (stereo unspecified)	none
CC(C)[N+](C)(CCOC(=O)C1c2ccccc2Oc2ccccc21)C(C)C	M4 antag 99.7, CHRM5 antagonist 98.5
CCOC(=O)c1c(N/C=C(\C#N)c2nc(-c3ccc(OC(C)=O)cc3)cs2)sc2c1CCC2	M5 PAM 23
COc1cc2c(cc1OC)CN(C(=O)c1cccc(S(=O)(=O)N(C)C)c1)CC2	M4 antag 29
[O-]/[N+](=N\Nc1ccc(Cl)cc1)c1ccccc1	none
Cc1cn(C(C)C)c(=O)n(-c2ccccc2)c1=O	none
CNc1ccc2c3c(cccc13)C(=O)N(C)C2=O	CHRM5 agonist 125, M4 antag 40, M4 ag 229, CHRM5 antagonist 43
O=C(Nc1ccc(Cl)cc1)c1ccc(CN2CCc3ccccc3C2)cc1	none
COc1cc(NCC(=O)Nc2cccc(S(=O)(=O)N3CCCCC3)c2)cc(OC)c1OC	none
c1ccc(-c2noc(-c3cccc4ccccc34)n2)cc1	CHRM4 PAM 16.0
CCN(CC)c1ccc(C2C(C(=O)OCCOC)=C(C)NC3=C2C(=O)CCC3)cc1 (stereo unspecified)	M4 antag 34.8
COCC(=O)N1CCC(Oc2ccc(C(=O)NCCCC3CCCC3)cc2)CC1	none
CCn1c(SCC(=O)N2CCCCC2C)nnc1-c1ccco1 (stereo unspecified)	none
CN1CCN(CCC(=O)N2c3ccccc3Sc3ccc(C(F)(F)F)cc32)CC1	none
O=C(CSc1ccccn1)Nc1ccc2[nH]c(=O)[nH]c2c1	none
Cc1ccc(C)c2[nH]c(=O)c(CN(Cc3ccc4c(c3)OCO4)Cc3nnnn3Cc3ccco3)cc12	none
O=C(C1=C(O)C(=O)N(CCN2CCOCC2)C1c1cccc(O)c1)c1cc2ccccc2o1 (stereo unspecified)	CHRM4 PAM 19
COc1cc2c3c(c1)C(C)=CC(C)(C)N3C(=O)C2=O	CHRM5 agonist 35.9
Cc1ccc(CN(C)C(=O)COC(=O)CSc2cc(C)c3ccccc3n2)cc1	none
Cc1ccc(NC(=O)c2ccc(NCc3ccc(F)cc3)nc2)cc1	CHRM5 antagonist 31.8
CCCCn1c(N)c(N(CC(C)C)C(=O)c2cc(-c3ccncc3)nc3ccccc23)c(=O)[nH]c1=O	none
CCC1(c2ccccc2)NC(=O)N(CC(=O)Nc2cc(S(=O)(=O)N3CCCCCC3)ccc2OC)C1=O (stereo unspecified)	none
COc1ccc(C[C@@H]2CN3C(=NC[C@@H]3Cc3ccc(O)cc3)N2C[C@H](C)NC(=O)CCC2CCCCC2)cc1	M4 antag 27.5
Brc1ccccc1OCCCCn1cnc2ccccc21	CHRM5 antagonist 29.4
C[C@H](CO)N1C[C@H](C)[C@@H](CN(C)S(=O)(=O)c2cccs2)Oc2ccc(NC(=O)Nc3ccc4c(c3)OCO4)cc2C1=O	none
CCCCNC(=O)C1(C)CCCCN1Cc1ccc2ccccc2c1 (stereo unspecified)	none
